The nature of data set [1]: Solubility of the compound in FaSSIF. The format is ADME.
Data set [2] concerns Mus musculus. Put plainly: Toxicity in CB17 SCID mouse xenografted with human DOHH2 cells assessed as body weight fluctuations at 20 mg/kg, iv qd administered for 14 days measured over 14 days of compound treatment. It counts as organism-based, DOHH-2. Also on record: dose 20 mg/kg, route intravenous. To be noted: in vivo, 336 h. The gist of the method: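 DoHH2 subcutaneous xenograft in female CB17/SCID mice (5 × 10⁶ cells; dosing from ~167 mm³ mean tumor volume; n = 6/group). Daily tail-vein dosing for 14 consecutive days. Body weights followed over time across the study.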

Data set [3] deals with Tyrosine-protein kinase JAK2 (Homo sapiens) (UniProt O60674). Put plainly: Inhibition of JAK2 (unknown origin) at 0.5 uM by [33P]-ATP filter binding assay. An outline of the steps: (§1)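 Kinase panel of 18 enzymes; inhibition tested at 0.5 μM. Values are means of duplicates.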
Data set [4] in a line: Clearance in mouse liver microsomes by LC-MS/MS analysis. It counts as ADME. To be noted: read-out: CLH. An outline of the steps: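 Liver microsomes incubated with compound and NADPH at 37 °C. Samples taken at several time points, centrifuged, and supernatants analyzed by LC−MS/MS. t1/2 and CL calculated by first-order kinetics. Testosterone, propranolol and clozapine served as positive controls.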
(In general: Liver microsomes are vesicles of endoplasmic reticulum, rich in cytochrome P450 enzymes.)

The target in data set [5] is T1, Tyrosine-protein kinase BTK (Homo sapiens, UniProt Q06187). Put plainly: Binding affinity to Btk kinase domain (387 to 659) (unknown origin) assessed as compound-protein covalent adduct formation at Cys481 residue at 1:3 protein to compound molar ratio incubated for 3 hrs at 0 degC followed by overnight incubation with trypsin at 37 degC by LC-MS analysis. An outline of the steps:
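Covalent Btk kinase-domain adduct digested with trypsin. Resulting peptide fragments analyzed by mass spectrometry to locate the modified residue.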

Data set [6] in a line: Plasma concentration in CB17 SCID mouse xenografted with human DOHH2 cells at 20 mg/kg, iv qd administered for 14 days measured at 2 hrs post last dose. It counts as ADME, organism-based, DOHH-2. On the set-up: dose 20 mg/kg, route intravenous. An outline of the steps: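 Same DoHH2 xenograft study in female CB17/SCID mice, tail-vein dosing once daily for 14 days. Plasma compound concentrations determined at 2 and 24 h after the last administration.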
A general note: A xenograft is tissue or cells of one species grown in another, often human tumour cells in immunodeficient mice.

The target in data set [7] is Mitogen-activated protein kinase 14 (Homo sapiens) (UniProt Q16539). Nature of the data set: Inhibition of P38-alpha MAPK (unknown origin) at 0.5 uM by [33P]-ATP filter binding assay. The gist of the method: as §1
Sequence of Mitogen-activated protein kinase 14 (Homo sapiens) (Q16539 whole entry, the tested form may be a part): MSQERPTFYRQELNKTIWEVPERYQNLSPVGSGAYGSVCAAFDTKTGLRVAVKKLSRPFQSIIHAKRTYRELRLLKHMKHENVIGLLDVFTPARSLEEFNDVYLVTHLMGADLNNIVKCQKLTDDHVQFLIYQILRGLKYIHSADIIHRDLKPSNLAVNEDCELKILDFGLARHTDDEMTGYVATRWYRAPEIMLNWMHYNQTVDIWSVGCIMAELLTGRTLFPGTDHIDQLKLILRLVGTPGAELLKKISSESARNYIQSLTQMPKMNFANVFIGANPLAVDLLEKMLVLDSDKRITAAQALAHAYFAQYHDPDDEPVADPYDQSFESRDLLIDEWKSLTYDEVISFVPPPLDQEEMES
In data set [8] the target is T1, Tyrosine-protein kinase BTK. Nature of the data set: Binding affinity to Btk kinase domain (387 to 659) (unknown origin) assessed as compound-protein covalent adduct formation at 1:3 protein to compound molar ratio at 4 degC after 1 hr by LC-MS analysis. The gist of the method:
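Btk kinase domain (residues 387−659, MW 32136) incubated with 3 equiv of compound at 4 °C for 1 h. Mass spectrometry of the intact protein checked for mass peak shift consistent with 1-to-1 protein−compound adducts.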

The target is the same in data set [9]. Nature of the data set: Irreversible inhibition of Btk phosphorylation at Tyr551 in human Ramos cells at 1 uM incubated for 1 hr followed by compound washout with fresh media measured after 2 hrs by Western blot analysis. The format is cell-based. An outline of the steps:
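Ramos cells (5 × 10⁵) seeded overnight, treated with compound 1 h, then washed out with fresh media for 2 h. Cells stimulated with goat anti-human IgM for 3−5 min, lysed by boiling in SDS buffer, and Btk Tyr551 phosphorylation assessed by Western blot.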
For orientation: Immunoblotting shows a protein as a band on a membrane.

Data set [10] has as its target Receptor tyrosine-protein kinase erbB-2 (Homo sapiens, UniProt P04626). Put plainly: Inhibition of HER2 (unknown origin) after 1 hr by HTRF assay. The gist of the method: (§2)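 Recombinant kinases tested by HTRF KinEase protocol. Enzyme preincubated with inhibitor for a fixed 10 min. IC50 values are means of duplicates.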
Data set [11] concerns the target Tyrosine-protein kinase Blk (Homo sapiens, UniProt P51451). Nature of the data set: Inhibition of Blk (unknown origin) after 1 hr by HTRF assay. An outline of the steps: as §2
In data set [12] the target is T2, Receptor tyrosine-protein kinase erbB-4 (Homo sapiens, UniProt Q15303). Nature of the data set: Inhibition of HER4 (unknown origin) at 0.5 uM by [33P]-ATP filter binding assay. An outline of the steps: as §1
T2 sequence (Q15303 whole entry): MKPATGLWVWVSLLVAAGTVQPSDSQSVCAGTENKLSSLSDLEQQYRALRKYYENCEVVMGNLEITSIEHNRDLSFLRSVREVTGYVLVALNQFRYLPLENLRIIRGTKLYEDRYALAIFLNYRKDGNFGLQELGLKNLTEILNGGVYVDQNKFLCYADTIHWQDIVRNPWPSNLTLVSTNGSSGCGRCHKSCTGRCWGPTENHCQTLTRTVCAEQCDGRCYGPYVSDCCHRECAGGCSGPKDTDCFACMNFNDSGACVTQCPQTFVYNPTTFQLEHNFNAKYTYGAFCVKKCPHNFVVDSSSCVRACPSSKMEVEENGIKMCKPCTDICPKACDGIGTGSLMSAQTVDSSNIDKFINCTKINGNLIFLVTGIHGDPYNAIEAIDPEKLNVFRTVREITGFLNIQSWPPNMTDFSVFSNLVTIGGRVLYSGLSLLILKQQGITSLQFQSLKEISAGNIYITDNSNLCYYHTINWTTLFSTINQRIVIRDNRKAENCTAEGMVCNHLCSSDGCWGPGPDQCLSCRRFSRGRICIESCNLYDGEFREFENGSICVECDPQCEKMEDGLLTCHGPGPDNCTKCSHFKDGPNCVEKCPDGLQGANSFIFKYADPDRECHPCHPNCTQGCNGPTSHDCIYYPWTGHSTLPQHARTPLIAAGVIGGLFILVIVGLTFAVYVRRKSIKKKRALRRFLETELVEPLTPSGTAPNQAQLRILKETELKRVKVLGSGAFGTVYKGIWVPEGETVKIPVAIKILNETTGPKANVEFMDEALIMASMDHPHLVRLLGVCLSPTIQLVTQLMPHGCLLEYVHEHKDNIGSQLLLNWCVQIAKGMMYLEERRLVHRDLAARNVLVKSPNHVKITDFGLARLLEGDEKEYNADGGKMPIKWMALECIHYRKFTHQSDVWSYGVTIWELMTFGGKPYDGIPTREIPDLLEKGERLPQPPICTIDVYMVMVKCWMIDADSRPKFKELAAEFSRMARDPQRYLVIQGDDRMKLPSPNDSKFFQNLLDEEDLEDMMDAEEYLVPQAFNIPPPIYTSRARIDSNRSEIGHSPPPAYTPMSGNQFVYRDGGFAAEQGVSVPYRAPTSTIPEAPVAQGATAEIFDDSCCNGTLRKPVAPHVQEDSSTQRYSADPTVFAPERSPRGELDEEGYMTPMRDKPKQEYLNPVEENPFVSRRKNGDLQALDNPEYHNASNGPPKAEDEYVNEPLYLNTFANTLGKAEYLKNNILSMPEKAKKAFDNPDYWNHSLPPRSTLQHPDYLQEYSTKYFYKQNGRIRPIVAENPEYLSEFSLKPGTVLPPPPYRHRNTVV
A short description of data set [13]: Clearance in ICR mouse at 1 mg/kg, iv by LC-MS analysis. The format is ADME, organism-based. On the set-up: dose 1 mg/kg, route intravenous. To be noted: in vivo. The gist of the method:
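ICR mice (n = 3) given a single intravenous injection at 1 mg/kg. Blood sampled at various time points and analyzed by LC−MS to derive t1/2, CL and Vss.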

Data set [14] deals with Tyrosine-protein kinase JAK3 (Homo sapiens, UniProt P52333). Nature of the data set: Inhibition of Jak3 (unknown origin) after 1 hr by HTRF assay. An outline of the steps:
as §2

A further data set deals with WSU-NHL. Nature of the data set: Cytotoxicity against human WSU-NHL cells assessed as growth inhibition after 72 hrs by CellTiter-Glo luminescent cell viability assay. The format is functional. An outline of the steps:
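Lymphoma cells seeded at 5000 cells/well, incubated 24 h, then exposed to compounds for 72 h. Viability read by CellTiter-Glo luminescence. GI50 from dose−response curves, mean of two or three independent experiments in triplicate.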

Data set [15] addresses T2, Receptor tyrosine-protein kinase erbB-4. Put plainly: Inhibition of HER4 (unknown origin) after 1 hr by HTRF assay. An outline of the steps: as §2
Data set [16] has as its system Mus musculus. Put plainly: Toxicity in CB17 SCID mouse xenografted with human DOHH2 cells assessed as body weight fluctuations at 10 mg/kg, iv qd administered for 14 days measured over 14 days of compound treatment. To be noted: in vivo, 336 h. The format is organism-based, DOHH-2. Also on record: dose 10 mg/kg, route intravenous. The gist of the method: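 Female CB17/SCID mice carried subcutaneous DoHH2 xenografts (5 × 10⁶ cells injected), randomised at ~167 mm³ mean tumour volume into four groups (n = 6/group). Compound was given intravenously via the tail vein once daily for 14 consecutive days. Body weights were tracked over time throughout the study.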

Data set [17] concerns the target Tyrosine-protein kinase Tec (Homo sapiens, UniProt P42680). Put plainly: Inhibition of Tec (unknown origin) after 1 hr by HTRF assay. An outline of the steps: as §2

The structures appear in SMILES notation. In brackets after ≈: the same amount, converted by molar mass. Activity calls are given as the source filed them. No cut-off for these calls is given here.

T1 sequence (Q06187 whole entry, the tested form may be a part): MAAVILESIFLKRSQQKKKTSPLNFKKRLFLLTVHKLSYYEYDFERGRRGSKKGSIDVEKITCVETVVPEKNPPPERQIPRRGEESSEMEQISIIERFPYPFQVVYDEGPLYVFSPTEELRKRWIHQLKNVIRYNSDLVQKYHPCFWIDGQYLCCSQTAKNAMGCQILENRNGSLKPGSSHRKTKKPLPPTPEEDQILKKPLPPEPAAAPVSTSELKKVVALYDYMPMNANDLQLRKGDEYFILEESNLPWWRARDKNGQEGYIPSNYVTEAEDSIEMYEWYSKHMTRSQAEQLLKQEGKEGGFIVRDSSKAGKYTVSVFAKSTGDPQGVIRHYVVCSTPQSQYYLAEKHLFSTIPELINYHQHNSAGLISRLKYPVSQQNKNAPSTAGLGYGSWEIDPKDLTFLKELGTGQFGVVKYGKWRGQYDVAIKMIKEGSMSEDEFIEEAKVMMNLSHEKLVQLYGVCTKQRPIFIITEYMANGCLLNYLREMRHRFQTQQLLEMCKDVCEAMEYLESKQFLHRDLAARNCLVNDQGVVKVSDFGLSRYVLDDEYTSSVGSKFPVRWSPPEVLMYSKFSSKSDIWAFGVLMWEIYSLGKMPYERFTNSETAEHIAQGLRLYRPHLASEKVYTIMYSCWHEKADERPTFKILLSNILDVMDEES
Sequence of Receptor tyrosine-protein kinase erbB-2 (P04626 whole entry): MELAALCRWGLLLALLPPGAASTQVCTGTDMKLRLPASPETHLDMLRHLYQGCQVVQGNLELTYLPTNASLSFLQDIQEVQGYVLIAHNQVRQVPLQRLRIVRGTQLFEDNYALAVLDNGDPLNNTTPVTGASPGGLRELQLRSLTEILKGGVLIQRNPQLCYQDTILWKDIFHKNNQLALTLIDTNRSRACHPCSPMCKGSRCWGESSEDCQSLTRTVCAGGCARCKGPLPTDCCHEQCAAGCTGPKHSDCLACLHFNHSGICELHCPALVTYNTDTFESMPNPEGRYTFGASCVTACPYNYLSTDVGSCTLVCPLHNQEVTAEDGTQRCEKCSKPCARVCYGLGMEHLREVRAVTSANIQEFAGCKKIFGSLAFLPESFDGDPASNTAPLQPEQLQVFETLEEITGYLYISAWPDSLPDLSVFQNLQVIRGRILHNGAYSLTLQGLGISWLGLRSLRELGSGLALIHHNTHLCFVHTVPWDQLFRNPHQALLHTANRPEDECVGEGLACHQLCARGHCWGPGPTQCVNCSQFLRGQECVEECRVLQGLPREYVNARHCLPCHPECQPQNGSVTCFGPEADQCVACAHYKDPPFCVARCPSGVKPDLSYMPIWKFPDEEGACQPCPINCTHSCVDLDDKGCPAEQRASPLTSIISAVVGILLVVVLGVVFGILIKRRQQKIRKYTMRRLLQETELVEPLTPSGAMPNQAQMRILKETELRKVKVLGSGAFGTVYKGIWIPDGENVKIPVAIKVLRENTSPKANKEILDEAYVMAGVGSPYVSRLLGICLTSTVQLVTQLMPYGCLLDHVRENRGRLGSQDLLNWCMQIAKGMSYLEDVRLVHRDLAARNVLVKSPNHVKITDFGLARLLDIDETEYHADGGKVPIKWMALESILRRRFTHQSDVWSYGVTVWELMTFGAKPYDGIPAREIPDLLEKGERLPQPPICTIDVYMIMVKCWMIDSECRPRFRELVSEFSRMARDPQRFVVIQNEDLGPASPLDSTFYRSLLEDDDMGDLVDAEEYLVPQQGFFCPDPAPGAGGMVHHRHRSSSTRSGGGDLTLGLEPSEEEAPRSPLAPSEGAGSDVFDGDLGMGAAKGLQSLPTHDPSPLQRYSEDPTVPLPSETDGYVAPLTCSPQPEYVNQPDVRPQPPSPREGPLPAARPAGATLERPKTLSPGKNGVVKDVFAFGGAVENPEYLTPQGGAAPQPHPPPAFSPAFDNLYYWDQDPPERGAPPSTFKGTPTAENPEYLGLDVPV
Sequence of Tyrosine-protein kinase Blk (P51451 whole entry): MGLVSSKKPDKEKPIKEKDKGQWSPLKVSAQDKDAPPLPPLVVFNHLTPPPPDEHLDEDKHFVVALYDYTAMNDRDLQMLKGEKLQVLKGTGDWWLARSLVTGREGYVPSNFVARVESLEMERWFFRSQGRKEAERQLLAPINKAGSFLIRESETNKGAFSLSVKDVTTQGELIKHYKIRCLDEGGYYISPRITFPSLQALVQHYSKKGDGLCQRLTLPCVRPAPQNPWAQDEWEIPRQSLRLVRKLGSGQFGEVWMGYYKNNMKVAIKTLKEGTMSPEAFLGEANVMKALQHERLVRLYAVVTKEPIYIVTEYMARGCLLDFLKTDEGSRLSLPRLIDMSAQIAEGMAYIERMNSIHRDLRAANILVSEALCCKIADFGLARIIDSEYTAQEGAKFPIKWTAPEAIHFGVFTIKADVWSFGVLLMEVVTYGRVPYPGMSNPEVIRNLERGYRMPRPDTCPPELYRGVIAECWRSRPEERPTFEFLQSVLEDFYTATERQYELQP
Sequence of Tyrosine-protein kinase Tec (P42680 whole entry): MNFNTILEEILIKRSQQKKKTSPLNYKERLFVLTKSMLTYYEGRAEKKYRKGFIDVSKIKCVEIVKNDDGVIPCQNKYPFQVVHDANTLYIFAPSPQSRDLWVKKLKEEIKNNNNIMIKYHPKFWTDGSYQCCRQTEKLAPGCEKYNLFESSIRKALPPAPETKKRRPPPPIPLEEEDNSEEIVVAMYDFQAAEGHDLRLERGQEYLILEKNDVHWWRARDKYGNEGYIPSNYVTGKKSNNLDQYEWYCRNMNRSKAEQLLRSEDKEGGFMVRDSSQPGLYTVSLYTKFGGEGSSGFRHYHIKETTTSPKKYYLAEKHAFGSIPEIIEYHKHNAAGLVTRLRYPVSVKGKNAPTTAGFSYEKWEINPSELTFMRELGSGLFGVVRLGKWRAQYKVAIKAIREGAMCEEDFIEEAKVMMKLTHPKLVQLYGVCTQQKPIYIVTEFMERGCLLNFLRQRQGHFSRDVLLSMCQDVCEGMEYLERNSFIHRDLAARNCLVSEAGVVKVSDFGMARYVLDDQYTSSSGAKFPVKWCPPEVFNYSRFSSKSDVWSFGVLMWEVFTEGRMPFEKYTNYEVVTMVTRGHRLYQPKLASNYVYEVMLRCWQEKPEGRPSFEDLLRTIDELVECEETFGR

Usually solubility stands for how much of the substance goes into solution per volume. A higher solubility goes with a readily soluble substance. What is called IC50 is the concentration at which inhibition is half-maximal. Broadly, the clearance is a measure of how efficiently the substance is removed, as volume per time. A low value points to a low capacity for elimination. What is called GI50 is the concentration at which growth is held to half of that of the control. In data set [1], `C=CC(=O)Nc1cccc(Nc2ncc(NC(=O)c3cc(NC(=O)c4cccc(C(F)(F)F)c4)ccc3C)cn2)c1` returned a solubility of 7.02 µM (≈ 3.93 µg/mL). Also, the Activity entry in the data set with Mus musculus [2] and in the data set on Mus musculus [16] was “Non-toxic” throughout. The inhibition entry in data set [3], in data set [7], in data set [9] and in data set [12] was “Active” in each case. In addition, the microsomal CLint in [4] was 25.7 µL/min/mg. For the same molecule, the result in [5] and in [8] was Active. In data set [6], this molecule displayed a concentration at 2 h of 2100 ng/mL. In addition, the IC50 in data set [10] is 19 nM; in [11] it was 2.7 nM; in data set [14] it was 2680 nM; in data set [15], 5.5 nM; in [17] it was 8.2 nM. The same molecule displayed a clearance in [13] of 6.85 mL/min/kg. The GI50 in the data set on WSU-NHL turned out to be 31 nM.

(Values after ChEMBL document CHEMBL3286193, “Discovery of a series of 2,5-diaminopyrimidine covalent irreversible inhibitors of Bruton's tyrosine kinase with in vivo antitumor activity” (J Med Chem, 2014).)
